Experimental findings from ChEMBL document CHEMBL2150901, “Synthesis and biological activity of tricyclic cycloalkylimidazo-, pyrimido- and diazepinopurinediones” (Eur J Med Chem, 2011) are described below.

SMILES strings stand for the structures. The source made the active and inactive calls. No cut-off for these calls is given here.

Data set [1] deals with Mus musculus. Put plainly: Anticonvulsant activity in F1 albino mouse assessed as protection against maximal electroshock-induced seizures at 300 mg/kg, ip after 0.25 hrs. The class given is functional, organism-based. Details: dose 300 mg/kg. In a few lines:
(§1)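 Male albino F-1 mice (18–25 g), groups of 1–5 (rotorod 2–8). Compound given ip as a suspension in 0.5% methylcellulose at 30, 100 and 300 mg/kg. Seizures by maximal electroshock or subcutaneous pentylenetetrazole; neurotoxicity by rotorod. Read at 0.5 and 4 h, with some at 0.25, 1 and 2 h. Value is the minimum active dose, with protected (or toxic)/tested animals.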

Data set [2] is filed under the species Rattus norvegicus. Briefly: Selectivity ratio of Ki for adenosine A1 receptor in rat brain cortical membrane to Ki for adenosine A2A receptor in rat brain striatal membrane. The data set is classed as cell membranes. In a few lines: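 Ki ratios from radioligand competition binding. Rat A1 used brain cortical membranes and rat A2A used brain striatal membranes. Human A1 and A2A used membranes of CHO cells expressing the receptors. A1 radioligand [³H]CCPA; A2A radioligand [³H]MSX-2. Potent compounds were tested at 6–7 concentrations spanning 3 orders of magnitude.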

The test system of data set [3] is Mus musculus. Briefly: Anticonvulsant activity in F1 albino mouse assessed as protection against subcutaneous pentylenetetrazole-induced seizures at 300 mg/kg, ip after 0.5 hrs. The data set is classed as functional, organism-based. Also on record: dose 300 mg/kg. In a few lines: as §1
Data set [4] has as its system Mus musculus. Put plainly: Anticonvulsant activity in F1 albino mouse assessed as protection against subcutaneous pentylenetetrazole-induced seizures at 300 mg/kg, ip after 1 hr. Details: dose 300 mg/kg. The class given is functional, organism-based. In a few lines: as §1
In data set [5] the test system is Mus musculus. Put plainly: Anticonvulsant activity in F1 albino mouse assessed as protection against subcutaneous pentylenetetrazole-induced seizures at 300 mg/kg, ip after 4 hrs. The class given is functional, organism-based. Also on record: dose 300 mg/kg. In a few lines:
as §1

Data set [6] has as its system Mus musculus. Briefly: Neurotoxicity in F1 albino mouse assessed as minimal motor impairment at 300 mg/kg, ip after 1 hr by rotorod test. Also on record: dose 300 mg/kg, route intraperitoneal. The class given is toxicity, organism-based. Conditions: in vivo. The method in brief: as §1
(The rotarod test checks motor coordination on a turning rod.)

Data set [7] relates to Mus musculus. Briefly: Neurotoxicity in F1 albino mouse assessed as minimal motor impairment at 300 mg/kg, ip after 4 hrs by rotorod test. The data set is classed as toxicity, organism-based. Also on record: dose 300 mg/kg, route intraperitoneal. As to conditions: in vivo. The method in brief: as §1
For data set [8], the system named is Mus musculus. Put plainly: Anticonvulsant activity in F1 albino mouse assessed as protection against maximal electroshock-induced seizures at 300 mg/kg, ip after 1 hr. The data set is classed as functional, organism-based. Details: dose 300 mg/kg. In a few lines:
as §1
In general terms: The maximal electroshock test induces tonic seizures with an electrical stimulus.

In data set [9] the test system is Mus musculus. Briefly: Anticonvulsant activity in F1 albino mouse assessed as protection against maximal electroshock-induced seizures at 300 mg/kg, ip after 4 hrs. The class given is functional, organism-based. Details: dose 300 mg/kg. In a few lines: as §1
Data set [10] has as its target T1, Adenosine receptor A1 (Rattus norvegicus) (UniProt P25099).
T1 sequence (whole entry): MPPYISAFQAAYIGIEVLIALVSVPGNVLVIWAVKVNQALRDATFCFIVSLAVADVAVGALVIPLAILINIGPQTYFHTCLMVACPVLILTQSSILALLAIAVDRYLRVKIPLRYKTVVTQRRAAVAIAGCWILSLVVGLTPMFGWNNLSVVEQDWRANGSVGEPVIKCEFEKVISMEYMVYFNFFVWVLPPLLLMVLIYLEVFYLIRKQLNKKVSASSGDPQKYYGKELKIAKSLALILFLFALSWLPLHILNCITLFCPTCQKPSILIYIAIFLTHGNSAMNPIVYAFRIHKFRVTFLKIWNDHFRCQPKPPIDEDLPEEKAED
Put plainly: Displacement of [3H]CCPA from adenosine A1 receptor in rat brain cortical membrane at 25 uM. The class given is cell membranes.

For data set [11], the system named is Mus musculus. Put plainly: Anticonvulsant activity in F1 albino mouse assessed as protection against subcutaneous pentylenetetrazole-induced seizures at 300 mg/kg, ip after 0.25 hrs. The class given is functional, organism-based. Details: dose 300 mg/kg. In a few lines: as §1
Data set [12] concerns the target Adenosine receptor A2a (Rattus norvegicus, UniProt P30543). Briefly: Displacement of [3H]MSX-2 from adenosine A2A receptor in rat brain striatal membrane. The class given is cell membranes.
Data set [13] has as its system Mus musculus. Put plainly: Neurotoxicity in F1 albino mouse assessed as minimal motor impairment at 300 mg/kg, ip after 0.25 hrs by rotorod test. The data set is classed as toxicity, organism-based. Details: dose 300 mg/kg, route intraperitoneal. As to conditions: in vivo. In a few lines: as §1
Data set [14] has as its system Mus musculus. Briefly: Anticonvulsant activity in F1 albino mouse assessed as protection against maximal electroshock-induced seizures at 300 mg/kg, ip after 0.5 hrs. The class given is functional, organism-based. Also on record: dose 300 mg/kg. In a few lines: as §1
The target in data set [15] is T2, Adenosine receptor A1 (Rattus norvegicus, UniProt P25099).
T2 sequence (P25099 whole entry): T1 sequence (whole entry)
Put plainly: Displacement of [3H]CCPA from adenosine A1 receptor in rat brain cortical membrane. The class given is cell membranes. A general note: In a radioligand displacement assay an active substance lowers the binding of a labelled ligand.

Data set [16] has as its system Mus musculus. Briefly: Neurotoxicity in F1 albino mouse assessed as minimal motor impairment at 300 mg/kg, ip after 0.5 hrs by rotorod test. The class given is toxicity, organism-based. Also on record: dose 300 mg/kg, route intraperitoneal. As to conditions: in vivo. In a few lines:
as §1

Chain of Adenosine receptor A2a (P30543 whole entry): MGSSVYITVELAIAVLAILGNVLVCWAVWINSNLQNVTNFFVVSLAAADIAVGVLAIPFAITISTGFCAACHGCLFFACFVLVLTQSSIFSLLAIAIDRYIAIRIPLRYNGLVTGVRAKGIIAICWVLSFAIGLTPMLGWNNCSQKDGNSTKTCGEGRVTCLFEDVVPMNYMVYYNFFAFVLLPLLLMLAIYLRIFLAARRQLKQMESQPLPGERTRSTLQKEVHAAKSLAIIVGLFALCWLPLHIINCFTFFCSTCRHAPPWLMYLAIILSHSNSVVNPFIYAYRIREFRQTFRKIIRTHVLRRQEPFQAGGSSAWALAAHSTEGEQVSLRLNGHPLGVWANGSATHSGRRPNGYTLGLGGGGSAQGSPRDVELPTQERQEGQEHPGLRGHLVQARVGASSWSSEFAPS

Regarding `CC1CCCCC1N1CCCCn2c1nc1c2c(=O)n(C)c(=O)n1C` (mixture of isomers), the result in data set [1], in data set [4], in [5], in [8], in data set [9] and in data set [11] was inactive. Further, the result in data set [14] was inactive. Also, the Ratio Ki in data set [2] was above 7. In addition, the result in data set [3] was Active. Moreover, the Activity entry in data set [6], in [7], in data set [13] and in [16] was “Non-toxic” each time. For the same molecule, the inhibition in data set [10] came out at 27%. Also, the Ki is 3460 nM in data set [12] and above 25 µM in data set [15].

Consider `Cn1c(=O)c2c(nc3n2CCCCN3C2CCCCC2)n(C)c1=O`, for which the outcome in data set [1], in [3], in data set [4], in data set [5], in data set [8] and in data set [9] was inactive. Moreover, the outcome in [11] and in data set [14] was inactive. In [2], the Ratio Ki turned out to be 1. Moreover, the Activity entry in data set [6], in data set [7], in [13] and in data set [16] was “Non-toxic” in each case. Moreover, the Ki was 2960 nM in [12] and 2.13 µM in [15].

For the molecule `C[C@H](C1CCCCC1)N1CCCn2c1nc1c2c(=O)n(C)c(=O)n1C`, the result in [1], in [3], in data set [4], in data set [5], in [8] and in data set [9] was inactive. For the same molecule, the outcome in data set [11] and in data set [14] was inactive. Moreover, the Ratio Ki in [2] came to 6. Also, the Activity entry in data set [6], in data set [7], in [13] and in data set [16] was “Non-toxic” throughout. Moreover, the figures for the Ki in [12] and in data set [15] were 1300 nM and 7.89 µM, respectively.

Regarding `Cn1c(=O)c2c(nc3n2CCN3CC2CCCCC2)n(C)c1=O`, the outcome in [1], in data set [3], in data set [4], in [5], in [8] and in data set [9] was inactive. For the same molecule, the result in data set [11] and in data set [14] was inactive. The Ratio Ki in data set [2] was above 13. In addition, the Activity entry in [6], in [7], in [13] and in data set [16] was “Non-toxic” each time. Besides, the inhibition in [10] amounted to 41%. Moreover, the values for the Ki in data set [12] and in data set [15] were 2000 nM and at least 25 µM, respectively.

For the molecule `CC1CCCCC1N1CCCn2c1nc1c2c(=O)n(C)c(=O)n1C` (mixture of isomers), the result in data set [1], in data set [3], in [4], in data set [5], in [8] and in data set [9] was inactive. Further, the outcome in data set [11] and in [14] was inactive. The Ratio Ki in data set [2] is above 23. The Activity entry in data set [6], in data set [7], in data set [13] and in data set [16] was “Non-toxic” throughout. In data set [10], this molecule showed an inhibition of 31%. For the same molecule, the Ki in [12] is 1080 nM; in [15], above 25 µM.

As for `Cn1c(=O)c2c(nc3n2CCN3CCC2=CCCCC2)n(C)c1=O`, the result in data set [1], in data set [3], in data set [4], in data set [5], in [8] and in [9] was inactive. In addition, the result in data set [11] and in data set [14] was inactive. Besides, in data set [2], the Ratio Ki stood at 1. The Activity result is recorded as “Non-toxic” in data set [6], “Toxic” in data set [7], “Non-toxic” in data set [13] and “Non-toxic” in data set [16]. For the same molecule, the values for the Ki in data set [12] and in [15] were 2020 nM and 2.45 µM, respectively.

As to `Cn1c(=O)c2c(nc3n2CCCN3C2CC2)n(C)c1=O`, the outcome in [1], in [3], in data set [4], in [5], in [8] and in [9] was inactive. In addition, the result in [11] and in [14] was inactive. Moreover, the Ratio Ki in data set [2] is 20. The Activity result in data set [6] was “Non-toxic”; in data set [7] it was “Non-toxic”; in data set [13], “Non-toxic”; in [16] it was “Toxic”. The molecule further showed an inhibition in data set [10] of 43%. Besides, the Ki in [12] is 1240 nM; in data set [15], at least 25 µM.

As to `Cn1c(=O)c2c(nc3n2CCN3C2CCCC2)n(C)c1=O`, the result in data set [1], in data set [4], in data set [5], in data set [8], in data set [9] and in [11] was inactive. Further, the result in [14] was inactive. The Ratio Ki in data set [2] came out at 8. In data set [3], the result was Active. Besides, the Activity entry is recorded as “Non-toxic” in data set [6], “Non-toxic” in data set [7], “Non-toxic” in data set [13] and “Toxic” in data set [16]. The molecule also came in with an inhibition in data set [10] of 50%. The inhibitory constant (Ki) in [12] was found to be 3100 nM; in data set [15] it was 25 µM.

Regarding `CC(C1CCCCC1)N1CCCn2c1nc1c2c(=O)n(C)c(=O)n1C` (racemic), the outcome in [1], in [3], in data set [4], in data set [5], in [8] and in data set [9] was inactive. The outcome in data set [11] and in data set [14] was inactive. The Ratio Ki in data set [2] stood at 6. Also, the Activity result in data set [6], in data set [7], in data set [13] and in data set [16] was “Non-toxic” in each case. The Ki in data set [12] came out at 1240 nM; in data set [15], 7.58 µM.

`Cn1c(=O)c2c(nc3n2CCCCN3C2CCCC2)n(C)c1=O`: the outcome in data set [1], in [3], in data set [4], in data set [5], in [8] and in data set [9] was inactive. In addition, the result in data set [11] and in data set [14] was inactive. For the same molecule, the Ratio Ki in data set [2] worked out at 4. Also, the Activity result in data set [6], in [7], in data set [13] and in data set [16] was “Non-toxic” each time. For the same molecule, the Ki in data set [12] was 1380 nM; in data set [15], 5.06 µM.

A word on the inhibition: it is the percentage by which the read-out fell short of the control. A lower inhibition goes with a response near the control. As a reminder, the Ki is the dissociation constant of the complex between target and ligand, obtained from inhibition or displacement.
